Reference: ChEMBL document CHEMBL4385668, “Synthesis and in vitro anticancer activity of new gemcitabine-nucleoside analogue dimers containing methyltriazole or ester-methyltriazole linker” (Bioorg Med Chem Lett, 2019)

Key:
[1] = Drug level in human HeLa cells treated with 1-(3'-Deoxythymidin-3'-yl)-4-[methyloxycarbonyl-(2'-deoxy-2',2'-difluorocytidin-4N-yl)]-1H-1,2,3-triazole assessed as compound release incubated for 12 hrs by HPLC/MS method; format: ADME, cell-based
Procedure, shortened: (§1)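 HeLa cells were incubated with the dimer at 37 °C for 12 h. Cell lysate was analysed by HPLC/MS for released gemcitabine, the deamination product dFdU and the thymidine-triazole fragment. A separately synthesized sample of the thymidine-triazole fragment was used as the reference.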

[2] = Drug metabolism in human HeLa cells assessed as 2',2'-difluoro-2'-deoxyuridine release incubated for 12 hrs by HPLC/MS method; format: ADME, cell-based; procedure, shortened: as §1
KB = test: Cytotoxicity in human KB cells assessed as reduction in cell viability incubated for 72 hrs by SRB assay; format: functional, cell-based
Procedure, shortened: (§2)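 SRB assay of cell viability in human cancer lines (HeLa, KB, A549, U87, HepG2) and normal dermal fibroblasts (HDF). IC50 values are […] of three independent experiments.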

U-87 MG = test: Cytotoxicity in human U87 cells assessed as reduction in cell viability incubated for 72 hrs by SRB assay; format: functional, cell-based, U-87MG ATCC; procedure, shortened: as §2
NHDF = test: Cytotoxicity in human NHDF cells assessed as reduction in cell viability incubated for 72 hrs by SRB assay; format: cell-based; procedure, shortened: as §2
[3] = Selectivity index, ratio of IC50 for cytotoxicity in human NHDF cells to IC50 for cytotoxicity in human HeLa cells
Procedure, shortened: (§3)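 Selectivity index is the IC50 in normal HDF fibroblasts divided by the IC50 in the given cancer line.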

[4] = Selectivity index, ratio of IC50 for cytotoxicity in human NHDF cells to IC50 for cytotoxicity in human HepG2 cells; procedure, shortened: as §3
[5] = Drug metabolism in human HeLa cells assessed as 3'-[4-(hydroxymethyl)-(1,2,3-triazol-1-yl)]-3'-deoxythymidine release incubated for 12 hrs by HPLC/MS method; format: ADME, cell-based; procedure, shortened: as §1
[6] = Selectivity index, ratio of IC50 for cytotoxicity in human NHDF cells to IC50 for cytotoxicity in human U87 cells; procedure, shortened: as §3
[7] = Selectivity index, ratio of IC50 for cytotoxicity in human NHDF cells to IC50 for cytotoxicity in human A549 cells; procedure, shortened: as §3
[8] = Selectivity index, ratio of IC50 for cytotoxicity in human NHDF cells to IC50 for cytotoxicity in human KB cells; procedure, shortened: as §3
[9] = Drug metabolism in human HeLa cells assessed as gemcitabine release incubated for 12 hrs by HPLC/MS method; format: ADME, cell-based; procedure, shortened: as §1
HeLa = test: Cytotoxicity in human HeLa cells assessed as reduction in cell viability incubated for 72 hrs by SRB assay; format: functional, cell-based; procedure, shortened: as §2
A549 = test: Cytotoxicity in human A549 cells assessed as reduction in cell viability incubated for 72 hrs by SRB assay; format: functional, cell-based; settings: A549, 72 h; procedure, shortened: as §2
HepG2 = test: Cytotoxicity in human HepG2 cells assessed as reduction in cell viability incubated for 72 hrs by SRB assay; format: functional, cell-based; settings: HepG2, 72 h; procedure, shortened: as §2

With `Cc1cn([C@H]2C[C@H](n3cc(CO)nn3)[C@@H](CO)O2)c(=O)[nH]c1=O` the Drug uptake [1] was “Active”.

With `Cc1cn([C@H]2C[C@H](n3cc(COC(=O)Nc4ccn([C@@H]5O[C@H](CO)[C@@H](O)C5(F)F)c(=O)n4)nn3)[C@@H](CO)O2)c(=O)[nH]c1=O` the Drug metabolism [2] was “Metabolite_Notdetected”, the IC50 (KB) was 1.55 µM and the IC50 (U-87 MG) was 1.89 µM. For the same molecule, the IC50 (NHDF) was 6.7 µM, the “Ratio IC50” value [3] was 4.41 and the “Ratio IC50” value [4] was 4.38. The Drug metabolism [5] was “Metabolite_Detected”, the “Ratio IC50” value [6] was 3.55 and the “Ratio IC50” value [7] was 4.01. The “Ratio IC50” value [8] was 4.32, the Drug metabolism [9] was “Metabolite_Detected” and the IC50 (HeLa) was 1.52 µM. The IC50 (A549) was 1.67 µM and the IC50 (HepG2) was 1.53 µM.

Molecule `O=C(Nc1ccn([C@@H]2O[C@H](CO)[C@@H](O)C2(F)F)c(=O)n1)OCc1cn(C[C@H]2O[C@@H](n3ccc(NC(=O)OCc4ccccc4)nc3=O)C(F)(F)[C@@H]2O)nn1` has an IC50 (KB) of 2.01 µM, an IC50 (U-87 MG) of 2.14 µM and an IC50 (NHDF) of 8.12 µM. For the same molecule, the “Ratio IC50” value [3] was 4.1, the “Ratio IC50” value [4] was 3.67 and the “Ratio IC50” value [6] was 3.79. For the same molecule, the “Ratio IC50” value [7] was 3.85, the “Ratio IC50” value [8] was 4.04 and the IC50 (HeLa) was 1.98 µM. For the same molecule, the IC50 (A549) was 2.11 µM and the IC50 (HepG2) was 2.21 µM.

In the case of `Cc1cn([C@H]2C[C@H](n3cc(CNc4ccn([C@@H]5O[C@H](CO)[C@@H](O)C5(F)F)c(=O)n4)nn3)[C@@H](CO)O2)c(=O)[nH]c1=O`, the Drug metabolism [2] is reported as “Metabolite_Notdetected”, the IC50 (KB) is reported as 12.2 µM and the IC50 (U-87 MG) is reported as 10.8 µM. For the same molecule, the IC50 (NHDF) was 17.8 µM, the Drug metabolism [9] was “Metabolite_Detected” and the IC50 (HeLa) was 10.9 µM. The IC50 (A549) was 10.6 µM and the IC50 (HepG2) was 12.2 µM.

For `Nc1ccn([C@@H]2O[C@H](CO)[C@@H](O)C2(F)F)c(=O)n1` [GEMCITABINE], the Drug uptake [1] was “Active”, the IC50 (KB) was 8.21 µM and the IC50 (U-87 MG) was 5.21 µM. The IC50 (NHDF) was 19.4 µM, the “Ratio IC50” value [3] was 2.07 and the “Ratio IC50” value [4] was 3.97. For the same molecule, the “Ratio IC50” value [6] was 3.73, the “Ratio IC50” value [7] was 3.85 and the “Ratio IC50” value [8] was 2.37. It also gave an IC50 (HeLa) of 9.42 µM, an IC50 (A549) of 5.05 µM and an IC50 (HepG2) of 4.9 µM.
